Laboratory results taken from paper PMC2695661 (The Journal of Endocrinology, 2009).
“Also recorded” adds a separate entry of the source. Square brackets hold non-standard residues; d marks the D form. Peptide text beside a SMILES is read from it. pGlu = O=C1CC[C@@H](C(=O)O)N1

What was measured:
cGnRH-R-III [1] = target: T1, cGnRH-R-III (Gallus gallus, UniProt Q5EFE0); experiment: Inositol phosphate assay, cGnRH-R-III transfected COS-7 cells; format: cell-based, chicken
T1 sequence (Q5EFE0 1-419): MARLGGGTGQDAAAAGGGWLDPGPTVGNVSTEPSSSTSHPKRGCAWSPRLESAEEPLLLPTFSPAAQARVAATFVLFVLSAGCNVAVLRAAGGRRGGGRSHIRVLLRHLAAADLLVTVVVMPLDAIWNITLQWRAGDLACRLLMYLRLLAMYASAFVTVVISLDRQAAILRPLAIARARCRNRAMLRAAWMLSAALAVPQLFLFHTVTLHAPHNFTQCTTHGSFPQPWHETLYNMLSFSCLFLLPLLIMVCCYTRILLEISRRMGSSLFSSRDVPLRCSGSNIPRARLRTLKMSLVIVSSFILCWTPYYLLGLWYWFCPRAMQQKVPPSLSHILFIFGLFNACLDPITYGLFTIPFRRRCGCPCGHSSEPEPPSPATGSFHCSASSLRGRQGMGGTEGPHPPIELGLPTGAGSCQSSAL
Summary of the method: (§1)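 COS-7 cells were electroporated with a chicken type I or type III GnRH receptor expression construct and grown in DMEM with 10% FCS, 4 mM L-glutamine and penicillin/streptomycin at 37 °C, 5% CO2. After 24 h, cells were labelled 24 h with [3H]-myo-inositol in inositol-free DMEM. They were then washed in 25 mM HEPES-DMEM with 10 mM LiCl and stimulated 1 h at 37 °C with analogue. Antagonist mode included 1 nM GnRH-II. Reactions were stopped with 10 mM formic acid. Total inositol phosphates were eluted from Dowex with 1 M ammonium formate/0.1 M formic acid. Assays were run in triplicate and fitted by non-linear regression.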

cGnRH-R-I [2] = target: T2, cGnRH-R-I (Gallus gallus, UniProt Q9DDC9); experiment: Inositol phosphate assay, cGnRH-R-I transfected COS-7 cells; format: cell-based, chicken
T2 sequence (Q9DDC9 1-375): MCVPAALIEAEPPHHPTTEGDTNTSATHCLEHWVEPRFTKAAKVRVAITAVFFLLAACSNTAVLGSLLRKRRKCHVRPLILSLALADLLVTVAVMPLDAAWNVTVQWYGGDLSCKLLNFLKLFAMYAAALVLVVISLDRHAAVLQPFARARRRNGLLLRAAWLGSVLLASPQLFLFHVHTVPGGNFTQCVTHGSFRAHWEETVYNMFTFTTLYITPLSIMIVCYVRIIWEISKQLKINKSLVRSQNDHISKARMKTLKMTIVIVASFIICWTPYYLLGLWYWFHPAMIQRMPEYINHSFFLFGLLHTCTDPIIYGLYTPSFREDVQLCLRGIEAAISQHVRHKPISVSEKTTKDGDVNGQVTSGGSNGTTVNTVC
Summary of the method: as §1

cGnRH-R-I [3] = target: T2, cGnRH-R-I; experiment: Whole cell radioligand binding assay, cGnRH-R-I transfected COS-7 cells; design: species or system chicken
cGnRH-R-III [4] = target: T1, cGnRH-R-III; experiment: Whole cell radioligand binding assay, cGnRH-R-III transfected COS-7 cells; design: species or system chicken

| Compound | EC50 (cGnRH-R-III [1]) | EC50 (cGnRH-R-I [2]) | inositol phosphate accumulation, GnRH-II relative to cGnRH-I (cGnRH-R-III [1]; cGnRH-R-III transfected cells) | inositol phosphate production potency, GnRH-II relative to cGnRH-I (cGnRH-R-I [2]; cGnRH-R-I) | fold higher affinity for GnRH-II than for cGnRH-I (cGnRH-R-I [3]) | fold higher affinity for GnRH-II than for sGnRH-III (cGnRH-R-I [3]) | fold higher affinity for GnRH-II than for cGnRH-I (cGnRH-R-III [4]) | fold higher affinity for GnRH-II than for sGnRH-III (cGnRH-R-III [4]) |
| --- | --- | --- | --- | --- | --- | --- | --- | --- |
| CC(C)C[C@H](NC(=O)[C@H](Cc1c[nH]c2ccccc12)NC(=O)CNC(=O)[C@H](Cc1ccc(O)cc1)NC(=O)[C@H](CO)NC(=O)[C@H](Cc1c[nH]c2ccccc12)NC(=O)[C@H](Cc1c[nH]cn1)NC(=O)[C@@H]1CCC(=O)N1)C(=O)N1CCC[C@H]1C(=O)NCC(N)=O [sGnRH-III] ([pGlu]HWSYGWLPG-NH2) | 0.021 µM | 0.0103 µM |  |  |  |  |  |  |
| GnRH-II ([pGlu]HWSHGWYPG-NH2; ends and bridges not checked; UniProt O43555 24-33, looked up) |  |  | six times more effective | four times more potent; also recorded: four times more potently | 21 fold | 16 fold | 35 fold | 16 fold |
